The source made the active and inactive calls.
Experiments:
[1] = test system: T47D; experiment: Growth inhibition of human T47D cells; format: functional
How it was run: (§1)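 Run in the NCI 60-cell-line screen under the standard NCI protocol. Cells were tested at concentrations up to 10^-4 M. Potency was expressed as GI50 (M), taken from the NCI mean-graph data.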

[2] = test system: U-251; experiment: Growth inhibition of human U251 cells; format: functional; how it was run: as §1
[3] = Growth inhibition of human Hs 578T cells; format: functional
How it was run: (§2)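 Tested in the NCI 60-cell-line screen using the standard NCI protocol, with concentrations up to 10^-4 M. Growth inhibition is reported as GI50 (M), taken from the NCI mean graphs.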

[4] = test system: Enterococcus faecalis; experiment: Antimicrobial activity against Enterococcus faecalis at 100 ug/ml; format: functional, organism-based
[5] = test system: Salmonella typhimurium; experiment: Antimicrobial activity against Salmonella Typhimurium at 100 ug/ml; format: functional, organism-based; conditions: Salmonella enterica subsp. enterica serovar Typhimurium
[6] = test system: SNB-19; experiment: Growth inhibition of human SNB19 cells; format: functional; how it was run: as §1
[7] = test system: NCI-H226; experiment: Growth inhibition of human NCI-H226 cells; format: functional; how it was run: as §2
[8] = test system: COLO 205; experiment: Growth inhibition of human COLO205 cells; format: functional; how it was run: as §2
[9] = test system: NCI-H23; experiment: Growth inhibition of human NCI-H23 cells; format: functional; how it was run: as §2
[10] = test system: UACC-62; experiment: Growth inhibition of human UACC62 cells; format: functional; how it was run: as §1
[11] = test system: RXF 393; experiment: Growth inhibition of human RXF393 cells; format: functional; how it was run: as §1
[12] = test system: UO-31; experiment: Growth inhibition of human UO31 cells; format: functional; how it was run: as §1
[13] = test system: SW-620; experiment: Growth inhibition of human SW620 cells; format: functional; how it was run: as §1
[14] = test system: DU-145; experiment: Growth inhibition of human DU145 cells; format: functional; how it was run: as §2
[15] = test system: SK-OV-3; experiment: Growth inhibition of human SKOV3 cells; format: functional; how it was run: as §1
[16] = test system: OVCAR-8; experiment: Growth inhibition of human OVCAR8 cells; format: functional; how it was run: as §2
[17] = test system: M14; experiment: Growth inhibition of human M14 cells; format: functional; how it was run: as §2
[18] = test system: Escherichia coli; experiment: Antimicrobial activity against Escherichia coli at 100 ug/ml; format: functional, organism-based
[19] = test system: HOP-92; experiment: Growth inhibition of human HOP92 cells; format: functional; how it was run: as §2
[20] = test system: ACHN; experiment: Growth inhibition of human ACHN cells; format: functional; how it was run: as §2
[21] = test system: OVCAR-3; experiment: Growth inhibition of human OVCAR-3 cells; format: functional; how it was run: as §2
[22] = test system: EKVX; experiment: Growth inhibition of human EKVX cells; format: functional; how it was run: as §2
[23] = test system: A498; experiment: Growth inhibition of human A498 cells; format: functional; how it was run: as §2
[24] = test system: SF-295; experiment: Growth inhibition of human SF295 cells; format: functional; how it was run: as §1
[25] = test system: OVCAR-4; experiment: Growth inhibition of human OVCAR4 cells; format: functional; how it was run: as §2
[26] = test system: MCF7; experiment: Growth inhibition of human MCF7 cells; format: functional; how it was run: as §2
[27] = test system: BT-549; experiment: Growth inhibition of human BT549 cells; format: functional; how it was run: as §2
[28] = test system: NCI-H460; experiment: Growth inhibition of human NCI-H460 cells; format: functional; how it was run: as §2
[29] = test system: A549; experiment: Growth inhibition of human A549 cells; format: functional
[30] = test system: KM12; experiment: Growth inhibition of human KM12 cells; format: functional; how it was run: as §2
[31] = test system: SN12C; experiment: Growth inhibition of human SN12C cells; format: functional; how it was run: as §1
[32] = test system: HL-60(TB); experiment: Growth inhibition of human HL-60(TB) cells; format: functional
How it was run: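 Run in the NCI 60-cell line panel using the standard NCI protocol. The value is reported as GI50 in molar units, with 10^-4 M the top concentration examined.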

[33] = test system: SK-MEL-5; experiment: Growth inhibition of human SK-MEL-5 cells; format: functional; how it was run: as §1
[34] = read-out: pLC50 (the source's name) (converted)

COc1cccc(/C=C/[C@H]2O[C@@H](C)[C@H](O)[C@@H]2O)c1CO [VARITRIOL]
inactive: Activity [4] | Activity [5] | Activity [18]
0.209 µM: GI50 [1]
1.1 µM: GI50 [14]
95.5 µM: GI50 [8]
0.933 µM: TGI ([11]; read-out: pTGI (converted))
25.1 µM: GI50 [32]
0.162 µM: GI50 [11]
> 100 µM: CC50 [1, 34] | GI50 [2] | CC50 [2, 34] | TGI ([2]; read-out: pTGI) | GI50 [3] | CC50 [3, 34] | TGI ([3]; read-out: pTGI) | CC50 [6, 34] | TGI ([6]; read-out: pTGI) | GI50 [7] | CC50 [7, 34] | TGI ([7]; read-out: pTGI) | CC50 [8, 34] | TGI ([8]; read-out: pTGI) | GI50 [9] | CC50 [9, 34] | TGI ([9]; read-out: pTGI) | GI50 [10] | CC50 [10, 34] | TGI ([10]; read-out: pTGI) | CC50 [11, 34] | GI50 [12] | CC50 [12, 34] | TGI ([12]; read-out: pTGI) | GI50 [13] | CC50 [13, 34] | TGI ([13]; read-out: pTGI) | CC50 [14, 34] | GI50 [15] | CC50 [15, 34] | TGI ([15]; read-out: pTGI) | GI50 [16] | CC50 [16, 34] | TGI ([16]; read-out: pTGI) | GI50 [17] | CC50 [17, 34] | TGI ([17]; read-out: pTGI) | GI50 [19] | CC50 [19, 34] | TGI ([19]; read-out: pTGI) | GI50 [20] | CC50 [20, 34] | TGI ([20]; read-out: pTGI) | GI50 [21] | CC50 [21, 34] | TGI ([21]; read-out: pTGI) | GI50 [22] | CC50 [22, 34] | TGI ([22]; read-out: pTGI) | GI50 [23] | CC50 [23, 34] | TGI ([23]; read-out: pTGI) | GI50 [24] | CC50 [24, 34] | TGI ([24]; read-out: pTGI) | GI50 [25] | CC50 [25, 34] | TGI ([25]; read-out: pTGI) | GI50 [26] | CC50 [26, 34] | TGI ([26]; read-out: pTGI) | GI50 [27] | CC50 [27, 34] | TGI ([27]; read-out: pTGI) | GI50 [28] | CC50 [28, 34] | TGI ([28]; read-out: pTGI) | GI50 [29] | CC50 [29, 34] | TGI ([29]; read-out: pTGI) | GI50 [30] | CC50 [30, 34] | TGI ([30]; read-out: pTGI) | GI50 [31] | CC50 [31, 34] | TGI ([31]; read-out: pTGI) | CC50 [32, 34] | TGI ([32]; read-out: pTGI) | GI50 [33] | CC50 [33, 34]
2.4 µM: TGI ([14]; read-out: pTGI (converted))
1.05 µM: TGI ([1]; read-out: pTGI (converted))
91.2 µM: GI50 [6]

Source: ChEMBL document CHEMBL1148105, “Bioactive metabolites from a marine-derived strain of the fungus Emericella variecolor” (2002)
